The values below come from PubChem BioAssay AID623916 (The Scripps Research Institute Molecular Screening Center, 2012).

Activity calls are given as the source filed them.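 The calls were made as follows: active = recipient E. coli survival below 80% of the solvent-only control; inactive = survival at 80% of control or higher.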

This assay deals with E. coli V66 viability, colony formation, 1.5 h. Kind of assay: recipient strain killing during Hfr crosses – colony formation, single concentration, Hfr recombination, cytotoxicity control for AddAB inhibitor project, late-stage follow-up (AID 623916). The note with it: at 100 µM. Put shortly:
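buffer or medium = LB broth | assay system = E. coli strain V66 recipients | benchmarks = DMSO vehicle control as viability reference | timing = 1.5 h total compound exposure | dosing = single nominal 100 µM compound, present during pre-growth and mating | detection = colony counts of V66 on non-selective agar plates, CFU/mL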
On to `C=CCNC(=S)N1CCN(c2ncc3c(=O)c(C(=O)O)cn(CC)c3n2)CC1`, for which the outcome was inactive.

For `O=C(Nc1ccc(N2CCOCC2)cc1)c1ccc([N+](=O)[O-])o1`, the outcome was inactive.

Consider `CC1CCc2c(sc(NC(=O)c3ccc([N+](=O)[O-])o3)c2N)C1` (centres undefined), for which the outcome was inactive.

For `O=C(OCC(=O)c1cccs1)c1ccc([N+](=O)[O-])o1`, the result was inactive.

Consider `O=C(NCc1cccnc1)c1ccc([N+](=O)[O-])o1`, for which the outcome was inactive.

For `N#Cc1c(NC(=O)c2cnccn2)sc2c1CCCC2`, the result was inactive.

`CCn1cc(C(=O)O)c(=O)c2cnc(N3CCN(C(=S)NC(=O)c4cccnc4)CC3)nc21`: the result was inactive.

Consider `Cc1sc(NC(=O)c2ccc(Br)o2)c(C#N)c1C`, for which the result was inactive.

As to `O=C(Nc1cccc(NC(=O)c2ccccc2Cl)c1)c1ccc([N+](=O)[O-])o1`, the result was inactive.

In the case of `CCn1cc(C(=O)O)c(=O)c2cnc(N3CCN(C(=S)Nc4cccc(C(F)(F)F)c4)CC3)nc21`, the result was inactive.

With `N#Cc1c(NC(=O)C2CC=CCC2C(=O)O)sc2c1CCC2` (centres undefined), the result was inactive.

Take `CCn1cc(C(=O)O)c(=O)c2cnc(N3CCNCC3)nc21`: the outcome was inactive.

Turning to `CCn1cc(C(=O)O)c(=O)c2cnc(N3CCN(C(=S)Nc4ccccc4Cl)CC3)nc21`, the outcome was inactive.

For the compound `N#Cc1c(NC(=O)c2ccco2)sc2c1CCC2`, the result was inactive.

As for `CCn1cc(C(=O)O)c(=O)c2cnc(N3CCN(C(=S)Nc4ccccc4C(F)(F)F)CC3)nc21`, the result was inactive.

`N#Cc1c(NC(=O)c2ccc([N+](=O)[O-])o2)sc2c1CCC2`: the result was inactive.

Take `CCn1cc(C(=O)O)c(=O)c2cnc(N3CCN(C(=S)Nc4ccccc4F)CC3)nc21`: the result was inactive.

`Cc1ccc2nc(/C(C#N)=C\c3ccc([N+](=O)[O-])o3)[nH]c2c1`: the outcome was inactive.

In the case of `CCn1cc(C(=O)O)c(=O)c2cnc(N3CCN(C(=S)NC(=O)c4cccc(C)c4)CC3)nc21`, the result was inactive.

For the compound `CCn1cc(C(=O)O)c(=O)c2cnc(N3CCN(C(=S)Nc4ccccc4OC)CC3)nc21`, the outcome was inactive.

With `N#Cc1c(NC(=O)c2ccccc2)sc2c1CCC2`, the outcome was inactive.

Turning to `Cc1ccc(C(=O)Nc2sc3c(c2C#N)CCC3)o1`, the outcome was inactive.

In the case of `CCn1cc(C(=O)O)c(=O)c2cnc(N3CCN(C(=S)Nc4ccc5c(c4)OCCO5)CC3)nc21`, the result was inactive.

Regarding `Cc1cccnc1NC(=O)c1ccc([N+](=O)[O-])o1`, the outcome was inactive.

Regarding `N#Cc1c(NC(=O)c2cccc(F)c2)sc2c1CCCC2`, the result was inactive.

With `CC(=O)Nc1ccc2nc(NC(=O)c3ccc([N+](=O)[O-])o3)sc2c1`, the outcome was inactive.

As to `Cc1ccc(C(=O)Nc2sc3c(c2C#N)CCCCC3)o1`, the result was inactive.

With `CCn1cc(C(=O)O)c(=O)c2cnc(N3CCN(C(=S)NCc4ccccc4)CC3)nc21`, the outcome was inactive.

On to `CCn1cc(C(=O)O)c(=O)c2cnc(N3CCN(C(=S)NC)CC3)nc21`, for which the outcome was inactive.

Turning to `O=C(Nc1ncccn1)c1ccc([N+](=O)[O-])o1`, the outcome was inactive.

Regarding `CC1CCc2c(sc(NC(=O)c3ccc([N+](=O)[O-])o3)c2C#N)C1` (centres undefined), the result was inactive.

As to `CCn1cc(C(=O)O)c(=O)c2cnc(N3CCN(C(=S)NC4CC5CCC4C5)CC3)nc21` (centres undefined), the outcome was inactive.

`CCn1cc(C(=O)O)c(=O)c2cnc(N3CCN(C(=S)Nc4ccc(Cl)cc4)CC3)nc21`: the result was inactive.

As to `CCn1cc(C(=O)O)c(=O)c2cnc(N3CCN(C(=S)NC(=O)c4ccco4)CC3)nc21`, the result was inactive.

`C=CCn1c(Sc2ncc([N+](=O)[O-])s2)n[nH]c1=O`: the outcome was inactive.

For the compound `NC(=O)c1ccsc1NC(=O)COC(=O)c1ccc([N+](=O)[O-])o1`, the result was inactive.

Take `CCn1cc(C(=O)O)c(=O)c2cnc(N3CCN(C(=O)Nc4ccccc4)CC3)nc21`: the outcome was inactive.

In the case of `CCn1cc(C(=O)O)c(=O)c2cc(F)c(N3CCN(C(=S)Nc4cccc(C(F)(F)F)c4)CC3)cc21`, the result was active.

`CCn1cc(C(=O)O)c(=O)c2cnc(N3CCN(C(=S)NC(=O)c4ccccc4Cl)CC3)nc21`: the result was inactive.

For `CCn1cc(C(=O)O)c(=O)c2cnc(N3CCN(C(=S)Nc4ccc5c(c4)OCO5)CC3)nc21`, the outcome was inactive.

Take `CCn1cc(C(=O)O)c(=O)c2cnc(N3CCN(C(=S)Nc4ccccc4C)CC3)nc21`: the result was inactive.

For `CCn1cc(C(=O)O)c(=O)c2cnc(N3CCN(C(=S)Nc4ccc(F)cc4)CC3)nc21`, the result was inactive.

In the case of `CCn1cc(C(=O)O)c(=O)c2cnc(N3CCN(C(=S)NC(C)c4ccccc4)CC3)nc21` (centres undefined), the outcome was inactive.

Regarding `N#Cc1c(NC(=O)c2ccccc2C(=O)O)sc2c1CCCC2`, the result was inactive.

In the case of `N#Cc1c(NC(=O)c2ccc([N+](=O)[O-])o2)sc2c1CCCC2`, the outcome was inactive.

Regarding `N#Cc1c(NC(=O)c2ccc(-c3ccccc3[N+](=O)[O-])o2)sc2c1CCCC2`, the outcome was inactive.

Consider `CCn1cc(C(=O)O)c(=O)c2cnc(N3CCN(C(=S)Nc4ccccc4)CC3)nc21`, for which the outcome was inactive.

Take `Nc1c(NC(=O)c2ccc([N+](=O)[O-])o2)sc2c1CCCC2`: the outcome was inactive.

With `CC1(C)Cc2c(sc(NC(=O)c3ccco3)c2C#N)CO1`, the result was inactive.
